Measured values from different studies.
Lines come from different studies, so protocols differ. pIC50: −log10 of the molar value. Values after ≈ are worked out from the molar mass of the structure shown.
Organism: Mycobacterium tuberculosis
Effect on: microbial growth

COc1ccc(-c2cc(C(F)(F)F)c3c(N)c(C(=O)NC(C)C4CCCCC4)sc3n2)cc1 (stereo not shown) — pIC50 (H37RV): 6.03
CCCc1ccc(CNc2cc(-c3ccccn3)nc3nncn23)cc1 — MIC (H37RV): > 100 µM
NC(=S)c1cncc(Cn2c(=S)[nH]c3cc(CO)c(Cl)cc3c2=O)c1 — MIC90 (H37RV): 4.61 µM (≈ 1.81 µg/mL)
COc1ccc(-c2cc(C(F)(F)F)c3c(N)c(C(=O)N4CC5(CCOC5)C4)sc3n2)cc1 — pIC50 (H37RV): 4.62
O=c1c2cc(Cl)c(CO)cc2[nH]c(=S)n1Cc1cccnc1 — MIC90 (H37RV): 3.6 µM (≈ 1.2 µg/mL)
COc1ccc(-c2cc(C(F)(F)F)c3c(N)c(C(=O)NC45CC6CC(CC(O)(C6)C4)C5)sc3n2)cc1 — pIC50 (H37RV): < 4.00
O=C(O)c1cc2[nH]c(=S)n(Cc3cccnc3)c(=O)c2cc1Cl — MIC90 (H37RV): > 100 µM
COc1ccc(-c2cc(C(F)(F)F)c3c(N)c(C(=O)NCCSC)sc3n2)cc1 — pIC50 (H37RV): 4.38
CO[C@H]1/C=C/O[C@@]2(C)Oc3c(C)c(O)c4c(O)c(c(/C=N/N5CCN(C)CC5)c(O)c4c3C2=O)NC(=O)/C(C)=C\C=C\[C@H](C)[C@H](O)[C@@H](C)[C@@H](O)[C@@H](C)[C@H](OC(C)=O)[C@@H]1C — MIC50: 0.01 µg/mL (≈ 0.0122 µM)
COc1ccc(CCNc2cc(-c3ccccn3)nc3cc(Br)nn23)cc1 — MIC (H37RV): 23 µM (≈ 9.76 µg/mL)
NCC[C@H](O)C(=O)N[C@@H]1C[C@H](N)[C@@H](O[C@H]2O[C@H](CN)[C@@H](O)[C@H](O)[C@H]2O)[C@H](O)[C@H]1O[C@H]1O[C@H](CO)[C@@H](O)[C@H](N)[C@H]1O — inhibition (H37RV; 2.5 µg/mL): ~90%
CC(C)c1ccc(Cn2c(=S)[nH]c3ccc(Cl)cc3c2=O)cn1 — MIC90 (H37RV): > 100 µM
Cc1nnc2nc(-c3ccccn3)cc(NCCc3ccc(Cl)cc3)n12 — MIC (H37RV; 5 days): 17 to 50 µM (≈ 6.2 to 18.2 µg/mL)
